Source: PubChem
GalR3 antagonist: human GalR3 antagonism; HEK293 GalR3-CNG cAMP membrane potential fluorescence; galR3 body fused to GalR1 C-terminus; O60755; inhibition, % at 3 µM; AID 651719; 0.44% of 360,000 active;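 active means inhibition above the screen-wide average plus 3 SD, cut at about 13% in these data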;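 further: forskolin and galanin both at EC90 stimulate the cells; cAMP rise reported by CNG channel membrane potential dye signal; 0% = forskolin plus galanin with DMSO and 100% = forskolin alone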
Target sequence (O60755 1-299 limits assumed): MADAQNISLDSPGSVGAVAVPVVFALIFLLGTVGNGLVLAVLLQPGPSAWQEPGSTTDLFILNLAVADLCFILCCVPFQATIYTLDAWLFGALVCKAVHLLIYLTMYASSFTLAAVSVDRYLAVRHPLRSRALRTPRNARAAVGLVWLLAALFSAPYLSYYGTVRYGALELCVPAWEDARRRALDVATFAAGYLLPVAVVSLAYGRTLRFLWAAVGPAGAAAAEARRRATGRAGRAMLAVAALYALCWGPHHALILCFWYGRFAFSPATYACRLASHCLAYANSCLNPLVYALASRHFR
TAAR1 antag: human TAAR1 antagonism; Q96RJ0; CHO RD-HGA16 TAAR1, Fluo-8 calcium fluorescence, antagonist; inhibition, % at 3 µM; 1.5% of 360,000 active; AID 624466;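 active means inhibition above a per-plate cutoff, the mean inhibition of test compounds on that plate plus 3 SD, cut at about 49% in these data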;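 further: 0% = DMSO plus EC80 beta-PEA response and 100% = DMSO alone without agonist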
Target sequence (Q96RJ0 whole entry, looked up): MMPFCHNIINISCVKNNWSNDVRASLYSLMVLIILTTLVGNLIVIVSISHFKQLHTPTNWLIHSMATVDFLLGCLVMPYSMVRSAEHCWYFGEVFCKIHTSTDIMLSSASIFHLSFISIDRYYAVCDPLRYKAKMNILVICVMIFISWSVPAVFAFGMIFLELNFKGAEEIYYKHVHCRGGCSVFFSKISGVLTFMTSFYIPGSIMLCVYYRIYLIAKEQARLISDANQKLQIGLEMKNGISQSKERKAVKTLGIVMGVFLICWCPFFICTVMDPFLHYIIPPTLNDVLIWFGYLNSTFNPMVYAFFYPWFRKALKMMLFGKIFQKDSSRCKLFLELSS
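Test system: CHO RD-HGA16 cells bearing hTAAR1 | Reagent: β-PEA, EC80 | Compound dosing: 3 µM, single point | Schedule: Dye loading 75 min at 37 °C, then 30 min room temperature | Signal: Calcium fluorescence with Fluo-8 | Evaluation: Percent inhibition of PEA-evoked calcium signal, max/basal emission ratio | Control set: DMSO-only wells and EC80 β-PEA-stimulated wells | Repeats: Singlicate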
CHO parental Ca: counter-screen: ATP calcium response change in parental CHO cells. 0.63% of 330,000 active. inhibition, % at 5.6 µM. parental CHO-K1, ATP-induced calcium, Fluo-8 fluorescence;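 active means inhibition above that plate's mean sample inhibition plus 3 SD, cut at about 26% in these data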;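 further: 0% = ATP-challenged DMSO wells and 100% = DMSO wells without ATP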
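Material: parental CHO cells / Compound: single nominal dose of 5.6 µM per compound / Signal: Fluo-8 fluorescence / Replicates: singlicate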
TAAR1 ag: human TAAR1 agonism; AID 624467; 0.99% of 360,000 active; CHO RD-HGA16 TAAR1, Fluo-8 calcium fluorescence; vehicle wells 0%, saturating PEA agonist 100%; Q96RJ0; activation, % at 3 µM;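 active means activation above the mean activation of all test compounds in the run plus 3 SD, cut at about 38% in these data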
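System: CHO-derived RD-HGA16 cells with stable Gα16 and human TAAR1 / Times: 17-24 h plating, Fluo-8 75 min 37 °C, 30 min RT / Technique: calcium-sensitive Fluo-8 signal, excitation 470-495, emission 515-575 nm / Measure: % activation relative to PEA EC100 response / Benchmarks: DMSO and PEA EC100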
OX1R antag-1: blocks the human orexin 1 receptor | O43613 | CHO/OX1R cells, Fluo-8 calcium fluorescence, orexin A | inhibition, % at 5 µM | 0.43% of 330,000 active;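 active means inhibition above its plate's threshold, mean inhibition of all tested compounds on the plate plus 3 SD, cut at about 37% in these data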;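 further: 0% = orexin A challenge wells and 100% = SB-334867-A antagonist wells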
OX1R antag-2: OX1R (human) antagonism | O43613 | OX1R-expressing cells, FRET antagonist read-out | inhibition, % at 6.6 µM | 1.8% of 330,000 active | AID 485270; in the data active means inhibition mostly above about 38%, no sharp cut-off; inactive means mostly below about 40%;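 further: 0% = agonist challenge alone and 100% = reference antagonist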
TAAR1 ag confirm: human TAAR1 agonism, confirmed; shares compounds with TAAR1 ag; CHO RD-HGA16 TAAR1, Fluo-8 calcium fluorescence; scaled: DMSO 0%, maximal phenethylamine 100%; activation, % at 3 µM; 82% of 2,400 active; AID 651783;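 active means activation above a cutoff set at the run's mean compound activation plus 3 SD, cut at about 39% in these data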
Ga16 ag counter: counter-screen for TAAR1 agonists: nonselective agonists in parental cells | shares compounds with TAAR1 ag | CHO-Ga16 parental, Fluo-8 calcium fluorescence; normalized to maximal ATP response, DMSO zero | activation, % at 3 µM | 50% of 2,400 active;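 active means activation above the run cutoff, the mean activation over all tested wells plus 3 SD, cut at about 12% in these data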;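 further: 0% = DMSO wells and 100% = maximal ATP response on the peak over basal ratio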
TAAR1 desens: counter-screen for human TAAR1 agonists: agonists that desensitize TAAR1 | shares compounds with TAAR1 ag | CHO RD-HGA16 hTAAR1, Fluo-8 calcium, beta-PEA response inhibition | inhibition, % at 3 µM | 46% of 2,400 active;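 active means inhibition above the run cutoff, the mean inhibition of all test compounds plus 3 SD, cut at about 49% in these data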;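 further: beta-PEA stimulus applied at its EC80; loss of beta-PEA calcium signal after compound pretreatment read as receptor desensitization; 0% = DMSO with beta-PEA at EC80 and 100% = DMSO alone without agonist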
Ga16 antag count: counter-screen for TAAR1 agonists: nonselective Ga16 antagonists. shares compounds with TAAR1 ag. CHO-Ga16 ATP-induced calcium, Fluo-8 fluorescence. inhibition, % at 3 µM. 39% of 2,400 active;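 active means inhibition above the plate's mean compound inhibition plus 3 SD, computed per plate, cut at about 22% in these data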;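 further: 0% = EC80 ATP with DMSO and 100% = DMSO wells without ATP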
Starred values were filed as active, the others as inactive. Shown are actives, neighbours in structure and some others; about 4.3% of the full set was active somewhere.

Screening c1ccc(CSc2nnc(-c3ccco3)n2Cc2ccco2)cc1 returned GalR3 antagonist -1.5, TAAR1 antag -2.5, CHO parental Ca -22.4, TAAR1 ag 10.1, OX1R antag-1 11.1 and OX1R antag-2 33.1.
Screening Nc1[nH]c(C(=O)c2ccccc2)c(-c2ccccc2C(F)(F)F)c1C(=O)NCCc1cccs1 returned GalR3 antagonist -4.5, TAAR1 antag -3.2, TAAR1 ag 47.9*, TAAR1 ag confirm 29.5, Ga16 ag counter 3.6, TAAR1 desens 20.7 and Ga16 antag count 12.7.
Screening COc1ccc(-c2oc3c(c2C#CCCCCO)C(OCCO)CC3)cc1 (configuration not stated) returned GalR3 antagonist -4.2, TAAR1 antag -19.0 and TAAR1 ag 0.8.
CCOCCCNC(=O)CN1C(=O)/C(=C\c2ccc(C)cc2)Sc2ccccc21 was read as GalR3 antagonist 1.1, TAAR1 antag 12.8, CHO parental Ca -26.4, TAAR1 ag 5.1, OX1R antag-1 4.2 and OX1R antag-2 59.9.
`CC(/C=N/n1cnnc1)=C\c1ccccc1` gave GalR3 antagonist -1.8, TAAR1 antag -10.2, CHO parental Ca 0.3, TAAR1 ag 102.0*, OX1R antag-1 0.5, OX1R antag-2 15.4, TAAR1 ag confirm 87.1*, Ga16 ag counter 62.9*, TAAR1 desens 30.7 and Ga16 antag count 13.8.
C=CC[C@@H](CC(=O)N(CCO)Cc1ccccc1)C(=O)N[C@@H](C)COC(=O)[C@@H](CC=C)Cc1ccc(F)cc1 was read as GalR3 antagonist -0.2, TAAR1 antag 11.2, CHO parental Ca -29.3, TAAR1 ag 7.8, OX1R antag-1 -9.7 and OX1R antag-2 9.6.
For COc1cccc(-c2c(C(=O)N/N=C/c3ccc(C)s3)nnn2-c2nonc2N)c1 the results were GalR3 antagonist -1.0, TAAR1 antag 16.6, CHO parental Ca -7.1, TAAR1 ag 64.6*, OX1R antag-1 -3.8, OX1R antag-2 1.2, TAAR1 ag confirm 86.9*, Ga16 ag counter 43.8*, TAAR1 desens 40.2 and Ga16 antag count 12.0.
Screening COCCNC(=O)c1cc2cc3ccc(OC)cc3nc2o1 returned GalR3 antagonist -3.0, TAAR1 antag 1.1, CHO parental Ca -4.3, TAAR1 ag 0.2, OX1R antag-1 9.1 and OX1R antag-2 30.9.
Screening COc1ccc(C(=O)Nc2cccc(-c3nnc(-c4ccco4)o3)c2)cc1 returned GalR3 antagonist -1.1, TAAR1 antag 39.1, CHO parental Ca -20.7, TAAR1 ag 17.6, OX1R antag-1 -30.8 and OX1R antag-2 18.6.
CCCOc1ccc(C(=O)NNC(=S)NC(=O)c2ccccc2[N+](=O)[O-])cc1 was read as GalR3 antagonist -9.5, TAAR1 antag 26.5, CHO parental Ca -1.6, TAAR1 ag 78.6*, OX1R antag-1 -8.4, OX1R antag-2 7.5, TAAR1 ag confirm 27.6, Ga16 ag counter 28.4*, TAAR1 desens 15.6 and Ga16 antag count 26.6*.
Screening N/C(Cc1cccc2ccccc12)=N\OC(=O)COc1ccccc1 returned GalR3 antagonist -11.9, TAAR1 antag 8.7, CHO parental Ca -11.4, TAAR1 ag 53.9*, OX1R antag-1 -9.8, OX1R antag-2 16.3, TAAR1 ag confirm 61.2*, Ga16 ag counter 4.8, TAAR1 desens 9.2 and Ga16 antag count 4.7.
Cc1c(-n2cc(C(=O)c3cc(F)ccc3O)cc(C#N)c2=O)c(=O)n(-c2ccccc2)n1C was read as GalR3 antagonist -5.3, TAAR1 antag -11.1, CHO parental Ca -20.3, TAAR1 ag 4.9, OX1R antag-1 -24.5 and OX1R antag-2 18.8.
Screening Cc1ccc2nc3sc(C(=O)N4CCCc5ccccc54)c(N)c3cc2c1 returned GalR3 antagonist -7.0, TAAR1 antag 25.9, CHO parental Ca -21.1, TAAR1 ag 15.6, OX1R antag-1 -10.1 and OX1R antag-2 15.9.
For CC(C)CN1CC(C)C(=O)N(c2ccccc2)C1=O (configuration not stated) the results were GalR3 antagonist -6.9, TAAR1 antag 21.2, TAAR1 ag 62.9*, TAAR1 ag confirm 2.2, Ga16 ag counter 3.0, TAAR1 desens 8.2 and Ga16 antag count 5.5.
`COCCNC(=O)C1CCCN(C(=O)c2ccc(C(F)(F)F)nc2C)CC1` (configuration not stated) gave GalR3 antagonist -6.0, TAAR1 antag -4.2 and TAAR1 ag 4.1.
COc1ccc(NC(=O)c2ccc(C(=O)Nc3ccc(OC)cc3OC)cc2)c(OC)c1 was read as GalR3 antagonist -5.3, TAAR1 antag 6.3, CHO parental Ca -15.7, TAAR1 ag 0.0, OX1R antag-1 -30.6 and OX1R antag-2 22.0.
`CN1CCCCC(NC(=O)CSc2ccccc2)C1=O` (configuration not stated) gave GalR3 antagonist -3.4, TAAR1 antag 15.8 and TAAR1 ag -0.6.
CCn1c(C)nc2cc(C(=O)NNC(=S)Nc3ccc(Cl)cc3)ccc21 was read as GalR3 antagonist -6.4, TAAR1 antag 2.4, CHO parental Ca -13.9, TAAR1 ag 54.4*, OX1R antag-1 -19.9, OX1R antag-2 7.9, TAAR1 ag confirm 61.4*, Ga16 ag counter 3.8, TAAR1 desens 33.2 and Ga16 antag count 8.7.
Screening NC(Cc1ccc(F)cc1)c1csc(Nc2ccc(S(N)(=O)=O)cc2)n1 (configuration not stated) returned GalR3 antagonist -7.4, TAAR1 antag 18.5, TAAR1 ag 61.3*, TAAR1 ag confirm 76.4*, Ga16 ag counter 7.4, TAAR1 desens 52.8* and Ga16 antag count 7.4.
For C=CCNc1nc(-c2sc(NC(C)=O)nc2C)cs1 the results were GalR3 antagonist -6.9, TAAR1 antag 1.9, CHO parental Ca -15.9, TAAR1 ag -3.1, OX1R antag-1 -28.4 and OX1R antag-2 6.2.
NNc1ccc([N+](=O)[O-])c2[nH][nH]c(=O)c12 was read as GalR3 antagonist -1.5, TAAR1 antag -14.4 and TAAR1 ag 4.5.
